Data set [1] deals with Human immunodeficiency virus type 1 reverse transcriptase (Human immunodeficiency virus 1, UniProt Q72547). The experiment in a line: Inhibition RNase H activity of HIV1 reverse transcriptase expressed in Escherichia coli stain BL21(DE3)pLysS. In outline: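 His-tagged p66/p51 RT expressed in E. coli BL21(DE3)pLysS with 1 mM IPTG for 3 h. Substrate: 18-mer RNA labelled with 3′-FAM, annealed to complementary DNA carrying a 5′-BHQ quencher. Reaction used 100 ng RT at 37 °C, with cleavage followed in real time by fluorescence at 488 nm every 150 s. IC50 taken as the concentration halving the cleavage rate relative to control.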

Data set [2] can be described thus: (§1) Cytotoxicity against human MT4 cells after 3 days by MTT assay. It counts as cell-based. The conditions noted are these: MT4 cells. Put shortly: (§2)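 Cells in RPMI-1640 with 10% FBS: MT-4 seeded at 4 × 10⁵/mL, 293T at 2 × 10⁵/mL. Compound final concentrations 100, 50, 25 and 12.5 µM, 1% DMSO final, plus an untreated control. Incubated 3 days at 37 °C in 5% CO₂. MTT added for 1 h, then solubilized overnight at 4 °C and read at OD570/690. CC50 derived only when viability fell below 50% at 100 µM.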

A short description of data set [3]: Cytotoxicity against human 293T cells after 3 days by MTT assay. It counts as cell-based, HEK-293T. The conditions noted are these: for CC50 at 72 h: 293T cells; for CC50: hek-293t, 72 h. Put shortly:
as §2

The subject of data set [4] is MT4. The description is as §1. The conditions noted are these: mt4, 72 h. In kind it is cell-based. In outline:
as §2

Bounds are passed on as bounds.

`COc1ccc(CN(C(=O)COC(=O)c2ccc([N+](=O)[O-])o2)C(C)(C)C)cc1`: half-maximal inhibition in data set [1] (IC50) required 7.5 µM. For the same molecule, the CC50 at 72 h in data set [2] and in data set [3] was over 100 µM throughout.
As for `CCOC(=O)[C@H](CC(C)C)NC(=O)c1ccc([N+](=O)[O-])o1`, the IC50 in data set [1] was over 50 µM.
In turn, `O=C(COC(=O)c1ccc([N+](=O)[O-])o1)NC1Cc2ccccc2C1` registered an IC50 in data set [1] of 5.5 µM. Further, the CC50 at 72 h in data set [2] and in data set [3] was over 100 µM throughout.
In data set [1], `CC(C)(C)NC(=O)COC(=O)c1ccc([N+](=O)[O-])o1` returned an IC50 of 18 µM. For the same molecule, the CC50 at 72 h in data set [2] and in data set [3] was over 100 µM each time.
Molecule `CC(C)(C)N(Cc1c(F)c(F)c(F)c(F)c1F)C(=O)COC(=O)c1ccc([N+](=O)[O-])o1` displayed an IC50 in data set [1] of 6.8 µM. Also, the figures for the CC50 at 72 h in data set [2] and in data set [3] were over 100 µM and 83 µM, respectively.
`CC(C)(C)NC(=O)COC(=O)c1ccc(-c2ccc([N+](=O)[O-])cc2)o1` yielded an IC50 in data set [1] of over 50 µM.
Regarding `CC(C)(C)N(Cc1ccccc1C(F)(F)F)C(=O)COC(=O)c1ccc([N+](=O)[O-])o1`, it took 9 µM to reach half-maximal inhibition in data set [1] (IC50). Besides, the CC50 at 72 h in data set [2] amounted to 95 µM; in data set [3], 65 µM.
In the same order, the values of `CCC(C)(C)NC(=O)COC(=O)c1ccc([N+](=O)[O-])o1` are 5.8 µM, over 100 µM and over 100 µM.
The like results for `CC(C)(NC(=O)COC(=O)c1ccc([N+](=O)[O-])o1)c1ccccc1` were, in that order, 8.2 µM, over 100 µM and over 100 µM.
In the same order, the values of `CC(=O)Oc1ccccc1CN(C(=O)COC(=O)c1ccc([N+](=O)[O-])o1)C(C)(C)C` are 12.8 µM, over 100 µM and over 100 µM.
`CC(C)(C)C(=O)COC(=O)c1ccc([N+](=O)[O-])o1`: the concentration for half-maximal inhibition (IC50) in data set [1] turned out to be 21.9 µM. Also, the CC50 at 72 h in data set [2] and in data set [3] was over 100 µM throughout.
With `CC(=O)Oc1ccc(CN(C(=O)COC(=O)c2ccc([N+](=O)[O-])o2)C(C)(C)C)cc1`, the IC50 in data set [1] amounted to 8.7 µM. In addition, the CC50 at 72 h in data set [2] and in data set [3] was over 100 µM each time.
Take `CN(OC(=O)c1ccc([N+](=O)[O-])o1)C(=O)c1ccc([N+](=O)[O-])o1`: half-maximal inhibition in data set [1] (IC50) was put at 2.7 µM. Moreover, the CC50 at 72 h in data set [2] is 86 µM; in data set [3], over 100 µM.
As for `CC(C)(C)NC(=O)COC(=O)c1ccc(C(=O)c2ccccc2)o1`, the IC50 in data set [1] was over 50 µM.
Same read-out and setting: to `CCC(C)(C)NC(=O)COC(=O)c1ccc([N+](=O)[O-])s1` belongs 5.8 µM.
In the case of `O=C(COC(=O)c1ccc([N+](=O)[O-])o1)NC1CCCc2ccccc21` (stereo not given), 4.3 µM corresponded to half-maximal inhibition in data set [1] (IC50). Moreover, the CC50 at 72 h in data set [2] and in data set [3] was over 100 µM in each case.
On to `CC(C)(C)N(Cc1ccc([N+](=O)[O-])cc1)C(=O)COC(=O)c1ccc([N+](=O)[O-])o1`, for which the IC50 in data set [1] was 6.9 µM. Besides, the CC50 at 72 h in data set [2] and in data set [3] was over 100 µM throughout.
Consider `CC(C)(C)N(Cc1ccccc1)C(=O)COC(=O)c1ccco1`, for which, in data set [1], the half-inhibitory concentration (IC50) is over 50 µM.
The same measure, in the same setting: then `CC(C)(C)NC(=O)COC(=O)c1ccc([N+](=O)[O-])cc1`, with over 50 µM.
As to `CCOC(=O)[C@H](C)NC(=O)c1ccc([N+](=O)[O-])o1`, the IC50 in data set [1] is over 50 µM.
Take `CC(=O)COC(=O)c1ccc([N+](=O)[O-])o1`: the IC50 in data set [1] came out at 7.1 µM. Besides, the CC50 at 72 h in data set [2] and in data set [3] was over 100 µM each time.
`CC(C)(C)NC(=O)COC(=O)c1ccc(-c2ccccc2[N+](=O)[O-])o1` showed an IC50 in data set [1] of over 50 µM.
For the molecule `CC(C)(C)C(=O)COC(=O)c1ccc([N+](=O)[O-])s1`, half-maximal inhibition in data set [1] (IC50) required 5.7 µM.
`O=C(COC(=O)c1ccc([N+](=O)[O-])o1)NC1CCc2ccccc21` (stereo not given) displayed an IC50 in data set [1] of 6.1 µM. For the same molecule, the CC50 at 72 h in data set [2] and in data set [3] was over 100 µM in each case.
For `CC(C)(C)N(Cc1ccc(C(F)(F)F)cc1)C(=O)COC(=O)c1ccc([N+](=O)[O-])o1`, it took 8 µM to reach half-maximal inhibition in data set [1] (IC50). The CC50 at 72 h in data set [2] was determined as 71 µM; in data set [3], 36 µM.
In the case of `CC(C)(C)NC(=O)COC(=O)c1ccc(Br)o1`, the IC50 in data set [1] is over 50 µM.
Turning to `CCC(C)(C)N(Cc1cccc([N+](=O)[O-])c1)C(=O)COC(=O)c1ccc([N+](=O)[O-])s1`, in data set [1], inhibition was half-maximal at 25.8 µM (IC50).
On to `O=C(COC(=O)c1ccc([N+](=O)[O-])o1)NCC1CCCO1` (stereo not given), for which the IC50 in data set [1] is 4.2 µM. Besides, the CC50 at 72 h in data set [2] and in data set [3] was over 100 µM in each case.
Turning to `CCOC(=O)[C@H](Cc1ccccc1)NC(=O)c1ccc([N+](=O)[O-])o1`, in data set [1], the IC50 is over 50 µM.
In data set [1], `CCOC(=O)[C@@H](NC(=O)c1ccc([N+](=O)[O-])o1)c1ccccc1` showed an IC50 of over 50 µM.
The same measure, in the same setting: to `CCOC(=O)[C@H](Cc1ccc(O)cc1)NC(=O)c1ccc([N+](=O)[O-])o1` belongs over 50 µM.
As to `CC(C)(C)N(Cc1cccc([N+](=O)[O-])c1)C(=O)COC(=O)c1ccc([N+](=O)[O-])o1`, in data set [1], the IC50 is 9.8 µM. Moreover, the CC50 at 72 h in data set [2] was over 100 µM; in data set [3], 78 µM.
`CC(C)(C)NC(=O)COC(=O)c1cccc([N+](=O)[O-])c1` showed an IC50 in data set [1] of over 50 µM.
`CC(C)(C)N(CCc1ccccc1)C(=O)COC(=O)c1ccc([N+](=O)[O-])o1` gave an IC50 in data set [1] of 14.2 µM. For the same molecule, the CC50 at 72 h in data set [2] is over 100 µM; in data set [3], 67 µM.
The like results for `CC(C)(C)N(Cc1cccc(C(F)(F)F)c1)C(=O)COC(=O)c1ccc([N+](=O)[O-])o1` were, in that order, 8.5 µM, over 100 µM and 68 µM.
The molecule `O=C(OCC(=O)N(Cc1ccccc1)CC1CCCO1)c1ccc([N+](=O)[O-])o1` (stereo not given) displayed an IC50 in data set [1] of 7.7 µM. For the same molecule, the CC50 at 72 h in data set [2] and in data set [3] was over 100 µM throughout.
The molecule `CC(C)(Cc1ccccc1)NC(=O)COC(=O)c1ccc([N+](=O)[O-])o1` yielded an IC50 in data set [1] of 4.3 µM. Moreover, the CC50 at 72 h in data set [2] and in data set [3] was over 100 µM in each case.
Turning to `CC(C)(C)NC(=O)COC(=O)c1ccc([N+](=O)[O-])s1`, the IC50 in data set [1] was 2.8 µM. The CC50 at 72 h in data set [2] and in data set [3] was over 100 µM each time.
Molecule `CC(C)(C)N(CCCc1ccccc1)C(=O)COC(=O)c1ccc([N+](=O)[O-])o1` yielded an IC50 in data set [1] of over 50 µM. Further, the CC50 result in data set [4] and in data set [3] was “Not Active” in each case.
Molecule `CC(C)OC(=O)COC(=O)c1ccc([N+](=O)[O-])o1` had a 50% inhibitory concentration (IC50) in data set [1] of 13.2 µM. The CC50 at 72 h in data set [2] and in data set [3] was over 100 µM in each case.
In turn, `CC(C)(C)N(Cc1ccccc1)C(=O)COC(=O)c1cc([N+](=O)[O-])cc([N+](=O)[O-])c1` displayed a half-inhibitory concentration (IC50) in data set [1] of over 50 µM.
Same read-out and setting: then `CC(C)(C)NC(=O)COC(=O)c1ccc(-c2cccc([N+](=O)[O-])c2)o1`, with over 50 µM.
In data set [1], `O=C(OCC(=O)N(Cc1ccc(O)cc1)CC1CCCO1)c1ccc([N+](=O)[O-])o1` (stereo not given) returned an IC50 of 5 µM. For the same molecule, the 50% cytotoxic concentration (CC50) at 72 h in data set [2] and in data set [3] was over 100 µM each time.
Molecule `CC(C)(C)N(Cc1ccccc1)C(=O)COC(=O)c1ccc([N+](=O)[O-])o1` registered an IC50 in data set [1] of 0.9 µM. In addition, the CC50 at 72 h in data set [2] and in data set [3] was over 100 µM in each case.
Turning to `CC(C)(C)N(Cc1ccc(F)cc1)C(=O)COC(=O)c1ccc([N+](=O)[O-])o1`, the IC50 in data set [1] came to 8.5 µM. For the same molecule, the CC50 at 72 h in data set [2] and in data set [3] was over 100 µM throughout.
`CC(C)(C)NC(=O)COC(=O)c1ccno1`: the 50% inhibitory concentration (IC50) in data set [1] was over 50 µM.
For the molecule `CC(C)(C)N(Cc1ccc(OCc2ccccc2)cc1)C(=O)COC(=O)c1ccc([N+](=O)[O-])o1`, the IC50 in data set [1] was over 50 µM. Also, the CC50 result in data set [4] and in data set [3] was “Not Active” each time.
In the case of `CCC(C)(C)N(Cc1ccc([N+](=O)[O-])cc1)C(=O)COC(=O)c1ccc([N+](=O)[O-])s1`, the half-maximal inhibitory concentration (IC50) in data set [1] was found to be 33.5 µM.
In data set [1], `CC(C)(C)N(CCC(=O)c1ccccc1)C(=O)COC(=O)c1ccc([N+](=O)[O-])o1` had an IC50 of over 50 µM. Besides, the CC50 entry in data set [4] and in data set [3] was “Not Active” throughout.
On to `COC(=O)CNC(=O)c1ccc([N+](=O)[O-])o1`, for which the IC50 in data set [1] is over 50 µM.
With `O=C(OCCc1ccc([N+](=O)[O-])cc1)c1ccc([N+](=O)[O-])o1`, the IC50 in data set [1] is 2.1 µM. Besides, the figures for the CC50 at 72 h in data set [2] and in data set [3] were 28 µM and 36 µM, respectively.
As to `CC(=O)COC(=O)c1ccc([N+](=O)[O-])s1`, the midpoint of inhibition in data set [1], the IC50, lay at 9.5 µM.
Still for that read-out and setting: then `CC(C)(C)NC(=O)COC(=O)c1ccccc1[N+](=O)[O-]`, with over 50 µM.

The values are drawn from ChEMBL document CHEMBL1641478, “Structural and biochemical study on the inhibitory activity of derivatives of 5-nitro-furan-2-carboxylic acid for RNase H function of HIV-1 reverse transcriptase” (Bioorg Med Chem, 2011).
